Experimental data reported in ChEMBL document CHEMBL1122806 (J Med Chem, 1984).
Each block holds one molecule with its values, some of them ahead of it. Square brackets hold non-standard residues; d marks the D form. Peptide text beside a SMILES is read from it. Sta = CC(C)C[C@H](N)[C@@H](O)CC(=O)O

Tests used:
Aminopeptidase N [1] = biological target: T1, Aminopeptidase N (Sus scrofa, UniProt P15145); assay: Compound was evaluated for the inhibition of Aminopeptidase M (AP-M) and the inhibition constant was determined after preincubating the enzyme and inhibitor
T1 sequence (P15145 whole entry): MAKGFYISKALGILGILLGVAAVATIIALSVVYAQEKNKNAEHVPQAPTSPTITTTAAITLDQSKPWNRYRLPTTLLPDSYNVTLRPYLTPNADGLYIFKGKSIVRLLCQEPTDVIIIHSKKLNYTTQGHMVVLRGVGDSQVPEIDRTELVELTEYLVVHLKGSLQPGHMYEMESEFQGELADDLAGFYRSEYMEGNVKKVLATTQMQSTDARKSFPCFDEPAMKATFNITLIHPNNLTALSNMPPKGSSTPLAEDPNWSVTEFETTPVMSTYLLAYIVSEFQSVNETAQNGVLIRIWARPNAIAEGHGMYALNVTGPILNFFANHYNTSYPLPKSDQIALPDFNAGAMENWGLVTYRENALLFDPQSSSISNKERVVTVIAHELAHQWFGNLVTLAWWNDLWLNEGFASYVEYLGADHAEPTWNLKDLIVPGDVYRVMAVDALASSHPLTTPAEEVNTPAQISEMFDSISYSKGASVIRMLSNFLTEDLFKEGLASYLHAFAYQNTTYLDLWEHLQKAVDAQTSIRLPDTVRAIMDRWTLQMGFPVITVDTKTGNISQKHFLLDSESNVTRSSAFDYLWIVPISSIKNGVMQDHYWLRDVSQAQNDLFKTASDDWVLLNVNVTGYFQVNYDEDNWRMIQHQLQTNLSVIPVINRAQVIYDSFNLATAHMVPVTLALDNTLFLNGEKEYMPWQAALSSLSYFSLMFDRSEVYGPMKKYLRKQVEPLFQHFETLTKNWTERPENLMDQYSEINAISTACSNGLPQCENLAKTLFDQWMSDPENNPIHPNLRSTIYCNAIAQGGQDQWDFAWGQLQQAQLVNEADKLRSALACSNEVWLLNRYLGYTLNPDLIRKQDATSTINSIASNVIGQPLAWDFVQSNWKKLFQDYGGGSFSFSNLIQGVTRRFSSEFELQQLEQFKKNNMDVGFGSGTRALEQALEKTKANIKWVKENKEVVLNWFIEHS
Procedure, shortened: (§1)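 Initial rates came from reactions started by adding enzyme to substrate plus inhibitor. Final steady-state rates came after 15-20 min enzyme-inhibitor preincubation, with substrate added to start. Reaction velocities were analysed by Lineweaver-Burk plots.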

Aminopeptidase N [2] = biological target: T1, Aminopeptidase N; assay: Effect of inhibitor structure on the slow binding inhibition of aminopeptidase M was determined and the Ki was reported which is = k2/k1; procedure, shortened: as §1
Aminopeptidase N [3] = biological target: T1, Aminopeptidase N; assay: Effect of inhibitor structure on the slow binding inhibition of aminopeptidase M was determined and Ki* was reported which is obtained by the equation Ki[k4/(k3 + k4)]; procedure, shortened: as §1
Aminopeptidase N [4] = biological target: T1, Aminopeptidase N; assay: Compound was evaluated for the inhibition of Aminopeptidase M (AP-M) from porcine kidney and the inhibition constant was determined after preincubating the enzyme and inhibitor; procedure, shortened: as §1
[5] = biological target: Cytosol aminopeptidase (Sus scrofa) (UniProt P28839); assay: Compound was evaluated for the inhibition of Leucine aminopeptidase from porcine kidney and the inhibition constant (Ka) was determined which is the apparent Km in the presence of tripeptide after preincubating the enzyme and inhibitor
Sequence of Cytosol aminopeptidase (Sus scrofa) (P28839 whole entry, looked up): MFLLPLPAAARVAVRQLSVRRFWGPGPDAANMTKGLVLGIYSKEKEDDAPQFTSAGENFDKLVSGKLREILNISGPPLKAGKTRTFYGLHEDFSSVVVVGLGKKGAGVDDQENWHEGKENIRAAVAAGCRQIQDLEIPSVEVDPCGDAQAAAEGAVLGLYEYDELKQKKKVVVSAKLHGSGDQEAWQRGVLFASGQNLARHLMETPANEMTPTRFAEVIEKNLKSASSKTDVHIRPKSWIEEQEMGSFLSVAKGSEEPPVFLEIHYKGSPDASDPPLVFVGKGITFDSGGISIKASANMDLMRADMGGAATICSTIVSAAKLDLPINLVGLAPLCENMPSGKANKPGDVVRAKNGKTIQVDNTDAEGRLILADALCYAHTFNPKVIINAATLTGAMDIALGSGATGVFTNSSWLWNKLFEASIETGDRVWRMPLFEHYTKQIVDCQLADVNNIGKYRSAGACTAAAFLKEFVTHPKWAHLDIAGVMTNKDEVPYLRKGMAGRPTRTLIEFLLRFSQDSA

Aminopeptidase N [6] = biological target: T1, Aminopeptidase N; assay: Effect of inhibitor structure on the slow binding inhibition of Aminopeptidase M from porcine kidney was determined and Ki was reported which is obtained by the equation Ki[k4/(k3 + k4)]; procedure, shortened: as §1
Aminopeptidase N [7] = biological target: T1, Aminopeptidase N; assay: Effect of inhibitor structure on the slow binding inhibition of Aminopeptidase M from porcine kidney was determined and the Ki was reported which is = k2/k1; procedure, shortened: as §1

Ki (Aminopeptidase N [1]): 0.94 µM
Ki (Aminopeptidase N [2]): 40 µM
Ki (Aminopeptidase N [3]): 0.9 µM
SMILES: CC(C)CC(N)C(O)C(=O)NC(C(=O)NC(CC(=O)O)C(=O)O)C(C)C (stereo unspecified)

Ki (Aminopeptidase N [4]): 1000 µM
SMILES: CC(C)CCNC(=O)[C@@H](NC(=O)[C@@H](NC(=O)C[C@H](O)[C@@H](N)CC(C)C)C(C)C)C(C)C

Ki (Aminopeptidase N [1]): 0.18 µM
SMILES: CC(C)CCNC(=O)[C@@H](NC(=O)[C@@H](NC(=O)[C@H](O)[C@@H](N)CC(C)C)C(C)C)C(C)C

Ki (Aminopeptidase N [1]): 11.8 µM
SMILES: CC(C)C[C@H](NC(=O)[C@@H](O)[C@H](N)CC(C)C)C(=O)O

Ka [5]: 0.0057
SMILES: CC(C)C[C@H](N)[C@@H](O)CC(=O)N[C@H](C(=O)N[C@H](C(=O)N[C@@H](CC(=O)O)C(=O)O)C(C)C)C(C)C (H-[Sta]VVD-OH)

Ki (Aminopeptidase N [1]): 25 µM
SMILES: CC(C)C[C@@H](N)CC(=O)N[C@H](C(=O)N[C@H](C(=O)N[C@@H](CC(=O)O)C(=O)O)C(C)C)C(C)C

Ki (Aminopeptidase N [6]): 16 µM
Ki (Aminopeptidase N [4]): 16.3 µM
Ki (Aminopeptidase N [7]): 16 µM
SMILES: CC(C)CCNC(=O)[C@H](O)[C@@H](N)Cc1ccccc1
